According to publication PMC7114262 (Antiviral Research, 2005):

Experiments:
[1] = Cytotoxicity, tetrazolium dye assay, growing HEL monolayers; format: cell-based; settings: human, growing HEL fibroblast monolayers
Outline: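 Cytotoxicity in growing HEL fibroblasts: cells not serum-starved, about 10% confluent when compound was added. Viability read by tetrazolium colorimetric dye after 72 h of exposure, as absorbance at 470 nm relative to DMSO-matched control wells. CC50 obtained by linear regression of percent inhibition versus concentration, reported as mean ± standard deviation of quadruplicate experiments.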

[2] = Cytotoxicity, tetrazolium dye assay, static HEL monolayers; format: cell-based, human; settings: human, static (confluent, serum-starved) HEL fibroblast monolayers
Outline: (§1)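 Confluent HEL fibroblasts serum-starved 48 h, then exposed to a range of compound concentrations without virus or methylcellulose. After 72 h, viability read by tetrazolium colorimetric dye at 470 nm, as a percentage of DMSO-matched control wells. CC50 obtained by linear regression of percent inhibition against concentration, reported as mean ± standard deviation of quadruplicate experiments.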

[3] = system: Static HEL fibroblasts; experiment: as above; format: cell-based, human; settings: 20 μM (5.4 μg/ml) baicalein, 50 μM (13.5 μg/ml) genistein
Outline: as §1

[4] = system: HCMV proteins (IE1-72, IE2-86, UL84, UL94); experiment: Western blot / immunoprecipitation of HCMV proteins in infected HEL cells; format: cell-based, human cytomegalovirus
[5] = system: HCMV DNA; experiment: HCMV DNA assay; format: cell-based, human cytomegalovirus
Outline: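 Confluent HEL cells serum-starved 48 h, then infected with HCMV at 2–5 pfu/cell with or without compound; 50 μM ganciclovir served as control. At 72 hpi, wells were frozen in PBS at −80 °C and thawed. DNA was denatured in NaOH/NaCl, neutralized with Tris pH 7.0, and baked onto nitrocellulose. Serial dilutions were probed 14 h at 42 °C with 32P nick-translated Towne genomic DNA and read by autoradiography; four independent experiments.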

[6] = system: HCMV DNA; experiment: Reversibility of antiviral effect after drug removal; format: cell-based, human cytomegalovirus; settings: drug removed at 72 hpi; 20 μM baicalein, 50 μM genistein
Outline: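 HEL cells infected with HCMV in presence of compound (20 or 50 μM) for 72 h. Medium then replaced with drug-free medium and replication allowed for a further 72 h. Viral DNA measured at 24 h intervals by 32P-probe dot blot hybridization; experiment reproduced twice.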

[7] = system: cdk2, cyclin E, p53, and PCNA; experiment: Immunoblot of HCMV-induced cell cycle regulatory proteins; format: cell-based, human; settings: 24 hpi; 50 μM ganciclovir, 20 μM baicalein, 50 μM genistein
Outline: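 Confluent, serum-starved HEL cells given compound (20 or 50 μM final; 50 μM ganciclovir control) from 1 h before and throughout HCMV infection. Harvested at 24 hpi in SDS sample buffer and run on 8–10% SDS-PAGE. Immunoblotted for cdk2, cyclin E, p53 and PCNA (milk block, primary overnight at 4 °C, HRP secondary, ECL). Bands quantified by densitometry of scanned films.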

[8] = system: NF-κB; experiment: EMSA of HCMV-mediated NF-κB activation; format: cell-based, human; settings: 24 hpi; 20 μM baicalein, 50 μM genistein
[9] = molecular target: EGFR (Homo sapiens, UniProt P00533); experiment: HCMV-mediated EGFR tyrosine phosphorylation; format: cell-based; settings: shortly after infection; 20 μM baicalein, 50 μM genistein
[10] = system: HCMV tegument protein pp65; experiment: HCMV nuclear translocation, pp65 fluorescence microscopy; format: cell-based, human cytomegalovirus; settings: 6 hpi; 20 μM baicalein, 50 μM genistein
Outline: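 Confluent HEL fibroblasts on chamber slides, serum-starved overnight and chilled on ice. Ice-cold compound-containing or plain DMEM added 10 min before infection with HCMV at 2–5 pfu/cell ± compound: 1 h at 4 °C, then 1 h at 37 °C. Cells washed and kept 5 h at 37 °C ± compound. Methanol-fixed at −20 °C, stained with anti-pp65 (1:1000), fluorescein secondary (1:500) and DAPI; nuclear pp65 examined at 6 hpi.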

[11] = persons on a high soy diet, estimated; ref Adlercreutz et al., 1993; cited from earlier work
[12] = system: HCMV; settings: ≤12 μM genistein, IE1-72 protein levels at 24 hpi; ref Slobbe-van Drunen et al., 1997; cited from earlier work

Chain of EGFR (P00533 25-1210): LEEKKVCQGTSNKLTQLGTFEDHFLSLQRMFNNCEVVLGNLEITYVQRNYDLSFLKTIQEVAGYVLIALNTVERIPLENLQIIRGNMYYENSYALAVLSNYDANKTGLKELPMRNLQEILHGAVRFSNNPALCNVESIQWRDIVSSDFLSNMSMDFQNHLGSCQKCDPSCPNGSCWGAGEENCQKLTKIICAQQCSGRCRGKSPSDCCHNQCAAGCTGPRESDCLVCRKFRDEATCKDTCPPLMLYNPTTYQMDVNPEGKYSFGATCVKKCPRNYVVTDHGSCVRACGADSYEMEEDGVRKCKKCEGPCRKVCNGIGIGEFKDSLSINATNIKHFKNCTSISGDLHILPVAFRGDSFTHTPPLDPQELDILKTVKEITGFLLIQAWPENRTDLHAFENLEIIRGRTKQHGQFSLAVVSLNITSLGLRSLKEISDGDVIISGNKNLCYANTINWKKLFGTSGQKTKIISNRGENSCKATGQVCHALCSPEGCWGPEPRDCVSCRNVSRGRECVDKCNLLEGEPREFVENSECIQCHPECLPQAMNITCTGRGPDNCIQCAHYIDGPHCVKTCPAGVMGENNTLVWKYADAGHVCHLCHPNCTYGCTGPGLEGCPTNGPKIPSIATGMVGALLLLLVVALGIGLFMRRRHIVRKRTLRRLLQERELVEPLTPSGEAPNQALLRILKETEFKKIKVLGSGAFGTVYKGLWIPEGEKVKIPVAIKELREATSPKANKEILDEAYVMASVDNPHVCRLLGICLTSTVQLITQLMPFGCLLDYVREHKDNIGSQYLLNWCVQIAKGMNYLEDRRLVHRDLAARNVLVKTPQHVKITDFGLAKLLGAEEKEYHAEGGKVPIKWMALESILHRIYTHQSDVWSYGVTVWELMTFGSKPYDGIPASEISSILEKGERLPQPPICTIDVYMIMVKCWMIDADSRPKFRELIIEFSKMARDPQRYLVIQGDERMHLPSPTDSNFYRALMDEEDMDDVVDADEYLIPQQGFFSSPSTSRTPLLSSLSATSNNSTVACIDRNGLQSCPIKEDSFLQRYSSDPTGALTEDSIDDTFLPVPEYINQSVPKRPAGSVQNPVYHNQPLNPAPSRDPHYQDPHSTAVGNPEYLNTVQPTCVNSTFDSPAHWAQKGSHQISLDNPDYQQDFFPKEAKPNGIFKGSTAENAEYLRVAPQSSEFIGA

Compound | CC50 at 72 h [1] | CC50 at 72 h [2] | HCMV-mediated increases in steady-state levels of cdk2, cyclin E, p53, and PCNA [7] | further results
O=c1cc(-c2ccc(O)cc2)oc2cc(O)cc(O)c12 [Apigenin] | > 100 µM | > 100 µM |  | 
O=c1cc(-c2ccccc2)oc2cc(O)c(O)c(O)c12 [Baicalein] | > 100 µM | > 100 µM | inhibited | Cytotoxicity in cell culture at concentration used for mechanism studies [3]: did not display obvious cytotoxicity; Levels of all three kinetic classes of HCMV proteins ([4]; 20 μM baicalein, immunoblot 24, 48, 72 hpi): reduced to nearly background levels; HCMV DNA level ([5]; 20 μM baicalein, 72 hpi): reduced to nearly background levels; Reversibility of antiviral effects [6]: poorly reversible; HCMV induction of NF-κB [8]: absent; HCMV-induced EGFR phosphorylation [9]: reduced to background levels; Nuclear accumulation of pp65 [10]: blocked
O=C(O)[C@H]1O[C@@H](Oc2cc3oc(-c4ccccc4)cc(=O)c3c(O)c2O)[C@H](O)[C@@H](O)[C@@H]1O [Baicalin] | > 400 µM | > 400 µM |  | 
O=c1c(-c2ccc(O)cc2)coc2cc(O)ccc12 [Daidzein] | > 200 µM | > 200 µM |  | 
O=c1c(O)c(-c2ccccc2)oc2cc(O)cc(O)c12 [Galangin] | > 400 µM | > 400 µM |  | 
Nc1nc(O)c2ncn(COC(CO)CO)c2n1 [Ganciclovir] |  |  | not affected | 
O=c1c(-c2ccc(O)cc2)coc2cc(O)cc(O)c12 [Genistein] | 124 ± 52 µM | > 200 µM | inhibited | Cytotoxicity in cell culture at concentration used for mechanism studies [3]: did not display obvious cytotoxicity; IE1-72 level ([4]; 50 μM genistein, 24 hpi): slightly lower levels; Reduction of IE2-86 levels ([4]; 50 μM genistein, 24 hpi): ≤ 65%; UL84 and UL94 protein levels ([4]; 50 μM genistein, 48 and 72 hpi respectively): nearly background levels; inhibition at 50 µM ([5]; Human betaherpesvirus 5, read-out: Inhibition of HCMV DNA replication): ~95%; Reversibility of antiviral effects [6]: fully; HCMV induction of NF-κB [8]: absent; Steady-state serum levels [11]: 1 to 5 µM; Inhibition of HCMV replication [12]: did not inhibit
O=c1cc(-c2ccc(O)c(O)c2)oc2cc(O)cc(O)c12 [Luteolin] | 62 ± 10 µM | > 200 µM |  | 
O=C1C[C@@H](c2ccc(O)cc2)Oc2cc(O)cc(O)c21 [Naringenin] | > 100 µM | > 100 µM |  | 
O=c1c(O)c(-c2ccc(O)c(O)c2)oc2cc(O)cc(O)c12 [Quercetin] | > 400 µM | > 400 µM |  | 
